Consider 1 molecule from ChEMBL document CHEMBL4312027, “Synthesis, characterization, and biological activity of a triphenylphosphonium-containing imidazolium salt against select bladder cancer cell lines” (Eur J Med Chem, 2020).

The test system of data set [1] is RT-112. Description: Cytotoxicity against human RT112 cells assessed as cellular fragmentation at 250 to 500 uM incubated for 1 hr and measured at 24 hrs after treatment. The data set is classed as functional, cell-based.
For the next data set, the system named is UO-31. The experiment in a line: Growth inhibition of human UO31 cells assessed as growth percent at 10 uM incubated for 48 hrs by sulforhodamine B assay relative to control. The format is functional. To be noted: UO-31, 48 h, read-out: Activity. In general terms: The SRB assay estimates cell density from bound dye.
The test system of another data set is SN12C. Description: Growth inhibition of human SN12C cells assessed as growth percent at 10 uM incubated for 48 hrs by sulforhodamine B assay relative to control. The format is functional. To be noted: read-out: Activity.
For a further data set, the system named is HT-29. The experiment in a line: Growth inhibition of human HT-29 cells assessed as growth percent at 10 uM incubated for 48 hrs by sulforhodamine B assay relative to control. The format is functional. Conditions: HT-29, 48 h, read-out: Activity.
Data set [2] can be described thus: Toxicity in anesthetized BBN-induced bladder tumor mouse model assessed as cleaved caspase 3 level in tumor adjacent normal […] at 1500 uM administered via intravesical instillation treated for 1 hr administered as 2 doses at 24 hrs interval and measured at 24 hrs after final treatment by hematoxylin and eosin staining based immunohistochemical analysis. Conditions: in vivo, other. Put shortly:
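Bladder tumors induced with 0.05% BBN in drinking water and confirmed by excretory μCT urography. Anesthetized (isoflurane) mice given intravesical 1500 μM or vehicle by catheter. Two 1 h doses 24 h apart. Females received 100 μL in 10% DMSO/PBS; males received doubled concentration in 50 μL of 20% DMSO/PBS. Bladder immunohistology for cleaved caspase-3.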

The next data set relates to NCI-H460. The experiment in a line: Growth inhibition of human NCI-H460 cells assessed as growth percent at 10 uM incubated for 48 hrs by sulforhodamine B assay relative to control. The format is functional. Conditions: NCI-H460, 48 h, read-out: Activity.
The next data set deals with OVCAR-5. Description: Growth inhibition of human OVCAR5 cells assessed as growth percent at 10 uM incubated for 48 hrs by sulforhodamine B assay relative to control. The data set is classed as functional. Conditions: OVCAR-5, 48 h, read-out: Activity.
The subject of a further data set is SK-OV-3. The experiment in a line: Growth inhibition of human SKOV3 cells assessed as growth percent at 10 uM incubated for 48 hrs by sulforhodamine B assay relative to control. The data set is classed as functional. To be noted: SK-OV-3, 48 h, read-out: Activity.
In data set [3] the test system is RT-112. The experiment in a line: Induction of apoptosis in human RT112 cells assessed as caspase 9 cleavage at 250 to 500 uM incubated for 1 hr and measured at 24 hrs after treatment by Western blot analysis. The data set is classed as functional, cell-based. Put shortly: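 RT112 seeded 300,000/well; after 24 h, 250 or 500 μM or vehicle. Cells plus floating debris harvested immediately or 24 h after treatment, lysed in RIPA with protease inhibitors. About 30 μg protein heated 10 min at 95 °C with DTT, run on SDS-PAGE. Immunoblotted for PARP and caspase 9, Ran as loading control, ECL detection.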
On the technique in general: In western blotting, separated proteins are transferred to a membrane and probed.

The subject of the next data set is MDA-MB-231. Description: Growth inhibition of human MDA-MB-231 cells assessed as growth percent at 10 uM incubated for 48 hrs by sulforhodamine B assay relative to control. The data set is classed as functional. Conditions: MDA-MB-231, 48 h, read-out: Activity.
The subject of another data set is NCI-H322M. Description: Growth inhibition of human NCI-H322M cells assessed as growth percent at 10 uM incubated for 48 hrs by sulforhodamine B assay relative to control. To be noted: read-out: Activity. The format is functional.
In another data set the test system is TK-10. Description: Growth inhibition of human TK10 cells assessed as growth percent at 10 uM incubated for 48 hrs by sulforhodamine B assay relative to control. The format is functional. To be noted: TK-10, 48 h, read-out: Activity.
For data set [4], the system named is RT-112. The experiment in a line: Anticlonogenic activity against human RT112 cells assessed as no colony formation at 250 to 500 uM incubated for 1 hr measured after culturing in normal medium for 10 days by crystal violet staining assay. The data set is classed as functional, cell-based. Put shortly:
(§1)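 Cells seeded at 500/well, treated 24 h later with 250 or 500 μM drug or vehicle for 1 h. Cells were then grown in normal media for 10 days, stained with 0.5% crystal violet in 20% MeOH/water at 4 °C for 5 min, washed, dried and imaged. Run in triplicate.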

The test system of a further data set is U-251. Description: Growth inhibition of human U251 cells assessed as growth percent at 10 uM incubated for 48 hrs by sulforhodamine B assay relative to control. The format is functional. To be noted: U-251, 48 h, read-out: Activity.
Data set [5] concerns Mus musculus. The experiment in a line: Antitumor activity against anesthetized BBN-induced bladder tumor mouse model assessed as increase in cleaved caspase 3 level in necrotic region at 1500 uM administered via intravesical instillation treated for 1 hr administered as 2 doses at 24 hrs interval and measured at 24 hrs after final treatment by hematoxylin and eosin staining based immunohistochemical analysis. The data set is classed as functional, organism-based.

For the next data set, the system named is OVCAR-8. Description: Growth inhibition of human OVCAR8 cells assessed as growth percent at 10 uM incubated for 48 hrs by sulforhodamine B assay relative to control. Conditions: OVCAR-8, 48 h, read-out: Activity. The format is functional.
Another data set concerns UMUC3. Description: Anticlonogenic activity against human UM-UC-3 cells assessed as no colony formation at 250 to 500 uM incubated for 1 hr measured after culturing in normal medium for 10 days by crystal violet staining assay. The data set is classed as functional, cell-based. Put shortly:
as §1

In data set [6] the test system is Mus musculus. The experiment in a line: Induction of urothelium exfoliation in anesthetized female mouse model assessed as decrease in urothelial cell height at 750 to 1500 uM administered via intravesical instillation after bladder evacuation treated for 1 hr followed by repetition of the treatment after 24 hrs and measured at 24 hrs after final treatment by hematoxylin and eosin staining based analysis. The data set is classed as organism-based. Conditions: in vivo, other. Put shortly: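 Female mice anesthetized, 1–3% isoflurane. Bladder evacuated, then 100 μL of 750 or 1500 μM in 10% DMSO/PBS (or vehicle) instilled by 24G angiocatheter. Catheter left in place for a 1 h dwell. Repeated after 24 h; mice sacrificed 24 h after final dose. Bladder histology read for urothelial height and layers.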

For a further data set, the system named is J82. The experiment in a line: Anticlonogenic activity against human J82 cells assessed as decrease in colony formation at 250 to 500 uM incubated for 1 hr measured after culturing in normal medium for 10 days by crystal violet staining assay. The format is functional, cell-based. In a few lines:
as §1

Data set [7] concerns RT-112. The experiment in a line: Growth inhibition of human RT112 cells at 250 uM measured after 5 to 60 mins by Celltiter-Glo luminescent cell viability assay. The data set is classed as functional, cell-based. Background: Cellular ATP, detected with luciferase, serves as a proxy for viable cell number.
The subject of data set [8] is RT-112. Description: Cell cycle arrest in human RT112 cells assessed as cell accumulation at sub-G1 phase at 500 uM incubated for 1 hr measured after culturing in normal medium for 24 hrs by propidium iodide/RNase staining based FACScan flow cytometry analysis. The data set is classed as functional. In a few lines: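 Seeded at 300,000 cells/well in triplicate per treatment; 24 h later exposed to 250 or 500 μM or vehicle for 1 h. After 24 h in normal media, media plus cells were collected, washed, fixed in cold 70% ethanol (4 °C, 30 min), treated with phosphate citric acid buffer, stained with PI/RNase and gated for sub-G1 by flow cytometry.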

Data set [9] relates to RT-112. Description: Induction of mitochondrial membrane depolarization in human RT112 cells at 200 uM measured after 1 hr by JC-1 staining based confocal microscopy. The data set is classed as functional, cell-based. In a few lines:
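RT112 cells, 200000 per glass-bottom dish, plated overnight. Exposed to 200 μM for 45 min, then JC-1 added (final 10 μg/mL) for 15 min. Confocal live imaging, excitation 485 nm, emission 530 and 590 nm, every 15 min for 6 h. Red punctate staining taken as polarized mitochondria, green as depolarized. CCCP as positive control.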

Data set [10] can be described thus: Solubility of compound in water. The data set is classed as physicochemical.

Active and inactive are the calls of the source. No cut-off for these calls is given here.

As usually defined, the solubility is how much of the substance goes into solution per volume. Read a low solubility as a poorly soluble substance. Regarding `[Br-].[Br-].c1ccc([P+](CCCc2n(Cc3ccc4ccccc4c3)c3ccccc3[n+]2Cc2ccc3ccccc3c2)(c2ccccc2)c2ccccc2)cc1`, the result with RT-112 [1] and with Mus musculus [5] was Active. The growth at 10 µM in the data set with UO-31 worked out at 61.2%; in the data set on SN12C it was 55%; in the data set with HT-29 it was 23.9%; with NCI-H460, 34.8%; with OVCAR-5, 60.1%; in the data set on SK-OV-3, 84.5%. Moreover, the growth at 10 µM with MDA-MB-231 was found to be 51%; in the data set on NCI-H322M, 63.8%; with TK-10 it was 89.2%; with U-251, 46.5%; in the data set with OVCAR-8 it was 70.2%. The Activity result (in data set [2]; in the data set on Mus musculus [6]) was “Non-Toxic” in each case. Moreover, the outcome with RT-112 [3], in the data set with RT-112 [8] and with RT-112 [9] was inactive. The inhibition result with RT-112 [4], in the data set with UMUC3 and in the data set with J82 was “Active” throughout. Besides, the “growth inhibition (GI)” value in the data set on RT-112 [7] was “Active”. The molecule also showed a solubility in data set [10] of 8000 µg/mL.
